Source: ChEMBL document CHEMBL1914368, “Imidazo[1,5-a]quinoxalines as irreversible BTK inhibitors for the treatment of rheumatoid arthritis” (Bioorg Med Chem Lett, 2011)

What was measured:
[1] = molecular target: T1, Tyrosine-protein kinase BTK (Homo sapiens, UniProt Q06187); assay: Inhibition of human full-length BTK expressed in Sf9 cells using FAM-Srctide peptide as substrate preincubated for 60 mins measured after 60 mins by TR-FRET Assay
How it was run: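 The compound was pre-incubated with the kinase before the enzymatic reaction was started. IC50 values are averages of two or more determinations.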

[2] = Clearance in mouse at 2 mg/kg, iv; type: ADME, organism-based; set-up: dose 2 mg/kg, route intravenous; conditions: in vivo
[3] = Oral bioavailability in mouse at 10 mg/kg; type: ADME, organism-based; conditions: in vivo
How it was run: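 Mouse pharmacokinetics from single dosing at 2 mg/kg iv and 10 mg/kg po. The study derived AUC, T1/2, clearance, Vss, Tmax, Cmax and oral bioavailability (%F) from the paired iv and po arms.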

[4] = molecular target: T1, Tyrosine-protein kinase BTK; assay: Inhibition of BTK relative to control
[5] = molecular target: Serine/threonine-protein kinase Chk1 (Homo sapiens) (UniProt O14757); assay: Inhibition of CHEK1 relative to control; conditions: concentration not given here
[6] = molecular target: Interleukin-1 receptor-associated kinase 4 (Homo sapiens) (UniProt Q9NWZ3); assay: Inhibition of IRAK4 relative to control; conditions: concentration not given here
[7] = molecular target: Tyrosine-protein kinase JAK3 (Homo sapiens) (UniProt P52333); assay: Inhibition of JAK3 relative to control; conditions: concentration not given here
[8] = molecular target: Tyrosine-protein kinase Lck (Homo sapiens, UniProt P06239); assay: Inhibition of LCK relative to control; conditions: concentration not given here
[9] = molecular target: Mitogen-activated protein kinase 1 (Homo sapiens) (UniProt P28482); assay: Inhibition of MAPK1 relative to control; conditions: concentration not given here
[10] = molecular target: Serine/threonine-protein kinase MARK1 (Homo sapiens) (UniProt Q9P0L2); assay: Inhibition of MARK1 relative to control; conditions: concentration not given here
[11] = molecular target: High affinity nerve growth factor receptor (Homo sapiens) (UniProt P04629); assay: Inhibition of NTRK1 relative to control; conditions: concentration not given here
[12] = molecular target: Phosphatidylinositol 4-phosphate 3-kinase C2 domain-containing subunit beta (Homo sapiens) (UniProt O00750); assay: Inhibition of PI3K-C2 beta relative to control; conditions: concentration not given here
[13] = molecular target: cAMP-dependent protein kinase catalytic subunit alpha (Homo sapiens) (UniProt P17612); assay: Inhibition of PRKACA relative to control; conditions: concentration not given here
[14] = molecular target: Receptor-interacting serine/threonine-protein kinase 2 (Homo sapiens) (UniProt O43353); assay: Inhibition of RIPK2 relative to control; conditions: concentration not given here
[15] = molecular target: Tyrosine-protein kinase Tec (Homo sapiens) (UniProt P42680); assay: Inhibition of TEC relative to control; conditions: concentration not given here
Sequence of Tyrosine-protein kinase Tec (Homo sapiens) (P42680 whole entry): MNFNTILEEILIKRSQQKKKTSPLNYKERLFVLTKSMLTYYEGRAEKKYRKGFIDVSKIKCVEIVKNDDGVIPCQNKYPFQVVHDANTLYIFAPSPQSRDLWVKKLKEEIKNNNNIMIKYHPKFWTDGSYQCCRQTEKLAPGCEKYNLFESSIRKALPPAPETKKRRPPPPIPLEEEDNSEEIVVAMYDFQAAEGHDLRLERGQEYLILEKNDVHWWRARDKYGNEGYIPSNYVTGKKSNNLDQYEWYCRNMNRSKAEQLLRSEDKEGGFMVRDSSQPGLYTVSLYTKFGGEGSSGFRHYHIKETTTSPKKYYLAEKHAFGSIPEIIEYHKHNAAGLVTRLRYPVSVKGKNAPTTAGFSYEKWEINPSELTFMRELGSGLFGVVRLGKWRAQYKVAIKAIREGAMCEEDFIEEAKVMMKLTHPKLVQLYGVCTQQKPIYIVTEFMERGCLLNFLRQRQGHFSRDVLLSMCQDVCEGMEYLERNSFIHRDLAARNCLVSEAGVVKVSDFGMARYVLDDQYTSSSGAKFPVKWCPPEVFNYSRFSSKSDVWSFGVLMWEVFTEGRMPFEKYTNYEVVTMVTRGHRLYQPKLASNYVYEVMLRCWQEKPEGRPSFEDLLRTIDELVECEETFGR

T1 sequence (Q06187 whole entry): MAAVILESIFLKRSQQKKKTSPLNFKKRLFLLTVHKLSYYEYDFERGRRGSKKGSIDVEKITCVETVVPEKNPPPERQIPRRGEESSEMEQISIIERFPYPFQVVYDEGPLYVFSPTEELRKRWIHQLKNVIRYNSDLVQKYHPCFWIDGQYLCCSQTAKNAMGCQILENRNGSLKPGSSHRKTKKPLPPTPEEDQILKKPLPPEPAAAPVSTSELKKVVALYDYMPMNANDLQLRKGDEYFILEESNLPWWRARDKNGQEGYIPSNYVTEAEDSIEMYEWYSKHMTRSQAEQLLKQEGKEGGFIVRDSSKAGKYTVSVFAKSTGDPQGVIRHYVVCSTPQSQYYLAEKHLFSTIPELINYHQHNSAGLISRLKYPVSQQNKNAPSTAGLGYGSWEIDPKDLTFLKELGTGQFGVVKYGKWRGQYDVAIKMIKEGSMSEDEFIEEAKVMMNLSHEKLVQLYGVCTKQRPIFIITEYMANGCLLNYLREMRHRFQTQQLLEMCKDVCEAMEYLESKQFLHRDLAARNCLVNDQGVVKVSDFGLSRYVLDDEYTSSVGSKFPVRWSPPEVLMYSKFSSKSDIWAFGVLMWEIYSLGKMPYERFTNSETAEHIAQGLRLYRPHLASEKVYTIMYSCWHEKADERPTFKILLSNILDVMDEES
Sequence of Phosphatidylinositol 4-phosphate 3-kinase C2 domain-containing subunit beta (Homo sapiens) (O00750 whole entry, the tested form may be a part): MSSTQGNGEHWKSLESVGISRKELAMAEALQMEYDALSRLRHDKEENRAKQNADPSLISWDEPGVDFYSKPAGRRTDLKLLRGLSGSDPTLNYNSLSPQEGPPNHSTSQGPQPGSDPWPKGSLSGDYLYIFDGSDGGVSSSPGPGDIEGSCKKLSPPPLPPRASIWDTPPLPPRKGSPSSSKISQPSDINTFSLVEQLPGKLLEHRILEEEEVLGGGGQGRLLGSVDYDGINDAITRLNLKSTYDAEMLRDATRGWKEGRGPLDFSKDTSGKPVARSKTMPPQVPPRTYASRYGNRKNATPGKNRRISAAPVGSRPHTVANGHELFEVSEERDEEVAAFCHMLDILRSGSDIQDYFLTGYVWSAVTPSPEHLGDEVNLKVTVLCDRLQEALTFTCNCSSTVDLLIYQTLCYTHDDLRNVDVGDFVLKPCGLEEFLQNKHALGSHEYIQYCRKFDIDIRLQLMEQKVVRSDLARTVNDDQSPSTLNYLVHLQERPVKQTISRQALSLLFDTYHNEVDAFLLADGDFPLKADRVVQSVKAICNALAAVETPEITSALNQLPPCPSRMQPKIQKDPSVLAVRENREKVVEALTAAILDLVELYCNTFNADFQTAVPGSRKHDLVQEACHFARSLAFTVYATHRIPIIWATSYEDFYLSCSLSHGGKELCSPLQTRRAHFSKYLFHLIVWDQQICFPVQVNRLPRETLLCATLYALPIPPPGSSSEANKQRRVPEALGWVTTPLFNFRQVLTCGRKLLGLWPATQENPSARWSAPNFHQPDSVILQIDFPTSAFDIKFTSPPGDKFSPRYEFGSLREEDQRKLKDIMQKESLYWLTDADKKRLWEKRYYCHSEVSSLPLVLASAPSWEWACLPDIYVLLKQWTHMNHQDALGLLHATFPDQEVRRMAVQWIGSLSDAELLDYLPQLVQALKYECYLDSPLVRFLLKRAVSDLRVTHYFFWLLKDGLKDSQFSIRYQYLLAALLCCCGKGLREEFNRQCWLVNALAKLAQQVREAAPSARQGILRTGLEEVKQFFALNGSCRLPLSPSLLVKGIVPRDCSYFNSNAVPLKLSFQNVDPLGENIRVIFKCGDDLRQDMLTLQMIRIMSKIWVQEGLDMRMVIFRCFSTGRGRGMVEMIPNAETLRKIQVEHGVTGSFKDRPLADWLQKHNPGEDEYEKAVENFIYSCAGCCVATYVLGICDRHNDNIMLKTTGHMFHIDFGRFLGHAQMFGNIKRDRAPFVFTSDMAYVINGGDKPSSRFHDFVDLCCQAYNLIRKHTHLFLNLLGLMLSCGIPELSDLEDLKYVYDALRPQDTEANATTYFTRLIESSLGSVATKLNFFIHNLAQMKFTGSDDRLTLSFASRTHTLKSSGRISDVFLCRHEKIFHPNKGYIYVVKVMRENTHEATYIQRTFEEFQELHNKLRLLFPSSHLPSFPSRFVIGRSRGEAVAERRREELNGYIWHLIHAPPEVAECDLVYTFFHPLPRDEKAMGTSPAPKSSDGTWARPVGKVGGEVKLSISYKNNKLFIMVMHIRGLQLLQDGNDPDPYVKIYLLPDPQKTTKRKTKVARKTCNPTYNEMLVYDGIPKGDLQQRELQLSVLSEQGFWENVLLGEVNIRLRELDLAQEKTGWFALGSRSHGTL
Sequence of High affinity nerve growth factor receptor (Homo sapiens) (P04629 33-796 limits assumed): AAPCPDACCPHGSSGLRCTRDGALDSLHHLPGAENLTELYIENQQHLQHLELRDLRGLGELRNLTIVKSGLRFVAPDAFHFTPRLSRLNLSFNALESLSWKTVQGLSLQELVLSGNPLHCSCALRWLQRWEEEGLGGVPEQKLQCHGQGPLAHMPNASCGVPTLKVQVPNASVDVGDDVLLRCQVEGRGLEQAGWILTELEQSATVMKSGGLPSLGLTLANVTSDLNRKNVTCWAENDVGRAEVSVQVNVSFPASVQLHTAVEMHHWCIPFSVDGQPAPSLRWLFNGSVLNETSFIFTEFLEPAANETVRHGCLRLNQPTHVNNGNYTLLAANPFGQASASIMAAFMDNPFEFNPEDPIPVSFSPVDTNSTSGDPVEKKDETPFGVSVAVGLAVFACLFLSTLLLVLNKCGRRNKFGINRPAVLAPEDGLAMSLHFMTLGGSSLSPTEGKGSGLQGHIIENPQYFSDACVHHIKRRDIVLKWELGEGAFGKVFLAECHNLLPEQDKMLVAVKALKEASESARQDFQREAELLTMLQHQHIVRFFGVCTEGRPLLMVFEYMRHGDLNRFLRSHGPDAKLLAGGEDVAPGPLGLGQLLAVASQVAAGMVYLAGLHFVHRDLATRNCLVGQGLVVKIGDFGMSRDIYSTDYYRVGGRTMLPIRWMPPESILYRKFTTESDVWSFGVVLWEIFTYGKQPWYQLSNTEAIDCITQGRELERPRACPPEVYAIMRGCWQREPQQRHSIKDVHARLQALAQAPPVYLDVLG
Sequence of Serine/threonine-protein kinase Chk1 (Homo sapiens) (O14757 whole entry): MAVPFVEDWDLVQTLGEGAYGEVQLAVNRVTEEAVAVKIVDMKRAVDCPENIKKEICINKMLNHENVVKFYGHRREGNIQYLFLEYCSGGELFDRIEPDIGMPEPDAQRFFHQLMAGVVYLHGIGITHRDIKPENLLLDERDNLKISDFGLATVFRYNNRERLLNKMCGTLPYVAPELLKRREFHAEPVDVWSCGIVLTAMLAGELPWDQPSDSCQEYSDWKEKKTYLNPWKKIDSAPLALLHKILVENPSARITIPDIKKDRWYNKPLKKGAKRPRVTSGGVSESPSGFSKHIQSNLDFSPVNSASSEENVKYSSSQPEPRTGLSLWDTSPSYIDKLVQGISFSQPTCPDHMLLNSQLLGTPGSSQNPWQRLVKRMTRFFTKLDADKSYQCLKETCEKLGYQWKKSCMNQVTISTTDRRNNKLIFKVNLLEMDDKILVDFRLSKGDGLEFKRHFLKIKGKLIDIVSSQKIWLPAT
Sequence of Tyrosine-protein kinase Lck (P06239 2-509 limits assumed): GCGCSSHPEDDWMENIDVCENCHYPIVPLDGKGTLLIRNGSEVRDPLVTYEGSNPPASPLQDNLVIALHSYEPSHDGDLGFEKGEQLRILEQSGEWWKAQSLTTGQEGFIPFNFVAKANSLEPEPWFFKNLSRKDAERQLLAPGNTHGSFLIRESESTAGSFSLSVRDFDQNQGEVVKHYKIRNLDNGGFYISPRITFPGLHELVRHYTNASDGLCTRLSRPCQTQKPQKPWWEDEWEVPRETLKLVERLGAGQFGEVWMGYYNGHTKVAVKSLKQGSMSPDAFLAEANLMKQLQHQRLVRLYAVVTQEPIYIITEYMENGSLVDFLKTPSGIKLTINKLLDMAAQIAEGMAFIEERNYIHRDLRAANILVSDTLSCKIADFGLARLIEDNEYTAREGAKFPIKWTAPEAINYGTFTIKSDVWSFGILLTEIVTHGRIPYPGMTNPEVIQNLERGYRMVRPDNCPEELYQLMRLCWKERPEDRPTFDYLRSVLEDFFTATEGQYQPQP
Sequence of Mitogen-activated protein kinase 1 (Homo sapiens) (P28482 whole entry): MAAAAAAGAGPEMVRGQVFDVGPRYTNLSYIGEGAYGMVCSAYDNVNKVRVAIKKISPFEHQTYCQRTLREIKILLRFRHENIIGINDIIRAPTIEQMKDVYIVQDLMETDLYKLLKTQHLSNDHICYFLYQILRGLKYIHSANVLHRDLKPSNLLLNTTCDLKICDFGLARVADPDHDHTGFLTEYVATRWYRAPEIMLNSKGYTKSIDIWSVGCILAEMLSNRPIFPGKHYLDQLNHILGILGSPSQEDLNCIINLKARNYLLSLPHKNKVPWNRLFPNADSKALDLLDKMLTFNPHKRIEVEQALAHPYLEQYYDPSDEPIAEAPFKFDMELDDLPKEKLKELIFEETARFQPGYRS

IC50 [1]: 0.7 nM
clearance [2]: 63 mL/min/kg
bioavailability [3]: 34%
IC50 [4]: 3.31 nM
inhibition [5]: 8%
inhibition [6]: 10%
inhibition [7]: -4%
inhibition [8]: 25%
inhibition [9]: -4%
inhibition [10]: 8%
inhibition [11]: 8%
inhibition [12]: 11%
inhibition [13]: 11%
inhibition [14]: 8%
inhibition [15]: 42%
SMILES: Cc1ccccc1Nc1nc2cc(F)c(N(C)C(=O)/C=C/CN(C)C)cc2n2cncc12
